The values below come from ChEMBL document CHEMBL5038602, “Potent Lys Patch-Containing Stapled Peptides Targeting PCSK9” (J Med Chem, 2021).

Series [1] concerns the target Proprotein convertase subtilisin/kexin type 9 (Homo sapiens, UniProt Q8NBP7). Description: Binding affinity to human PCSK9 by surface plasmon resonance. The method, boiled down:
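Recombinant human His-tagged PCSK9 (Gln31–Gln692, HEK293-expressed) at 14 µg/mL amine-coupled onto Ni-NTA chip, ~1000–4000 RU. Buffer 25 mM Tris-HCl, 5 mM CaCl2, 100 mM NaCl, 0.01% P20, pH 7.5, 5% DMSO in running buffer. 25°C. Double-referenced sensorgrams; KD from steady-state equilibrium responses fit to a 4-parameter model, or kinetics fit 1:1.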

For the next series, the system named is HepG2. In words: Cytotoxicity against human HepG2 cells assessed as reduction in cell viability at 0.4 to 10 uM for 48 hrs by SRB assay. The series is classed as toxicity, cell-based. The settings on record: hepg2, 48 h, dose 0.4-10 µM. The essentials:
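HepG2 cells seeded 2000/well 24 h before treatment. Compounds at 0.4, 1.1, 3.3 and 10 µM in DMEM, 48 h at 37°C. SRB staining 30 min at 37°C, dye dissolved in 10 mM Tris base, absorbance at 560 nm. Triplicate wells averaged and normalized to untreated cells.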
(In general: In SRB staining, fixed cells bind dye roughly in proportion to their protein.)

Series [2] is described as follows: Reversal of LDL uptake in human HepG2 cells at 10 uM for 2 hrs preincubation with PCSK9 followed by LDL addition and measured after 4 hrs by fluorimetry method relative to control. The class given is functional. The settings on record: time 6 hrs. The method, boiled down:
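HepG2 cells seeded 40000/well, serum-starved 24 h in DMEM with 5% LPDS. Human His-PCSK9 (20–50 nM) preincubated 30–60 min at room temperature ± compounds (10 µM to 0.0001 µM, 0.1% DMSO). Cells then exposed 2 h at 37°C. LDL-BODIPY added to 10 µg/mL final for 4 h. Fluorescence read at ex 480/em 520 nm. Expressed as % maximal LDL-BODIPY incorporation; EC50 by non-linear fit.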

Series [3] in a line: Effect on mast cell degranulation in human LAD2 cells assessed as CCL3 release measured after 2 hrs by Luminex bead based assay. The series is classed as functional. The method, boiled down: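 LAD2 human mast cells in StemPro 34 medium, 0.2×10^6 cells/well. Supernatant CCL3 quantified by Luminex magnetic bead kit.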

The source made the active and inactive calls. No cut-off for these calls is given here. Positions of bridges follow the written chain, without caps; N, C: chain ends. Non-standard residues stand in square brackets, D forms with d. Residues, ends and D or L forms follow the SMILES beside them. ξ: configuration not given here. S5 = C=CCCC[C@](C)(N)C(=O)O; Orn = NCCC[C@H](N)C(=O)O; ξK = NCCCCC(N)C(=O)O; ξA = CC(N)C(=O)O

Chain of Proprotein convertase subtilisin/kexin type 9 (Q8NBP7 31-152 limits assumed): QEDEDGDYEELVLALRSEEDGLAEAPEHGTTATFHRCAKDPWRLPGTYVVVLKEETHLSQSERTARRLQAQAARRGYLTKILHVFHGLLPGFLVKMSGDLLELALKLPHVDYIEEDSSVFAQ
Chain of Proprotein convertase subtilisin/kexin type 9 (Q8NBP7 153-692 limits assumed): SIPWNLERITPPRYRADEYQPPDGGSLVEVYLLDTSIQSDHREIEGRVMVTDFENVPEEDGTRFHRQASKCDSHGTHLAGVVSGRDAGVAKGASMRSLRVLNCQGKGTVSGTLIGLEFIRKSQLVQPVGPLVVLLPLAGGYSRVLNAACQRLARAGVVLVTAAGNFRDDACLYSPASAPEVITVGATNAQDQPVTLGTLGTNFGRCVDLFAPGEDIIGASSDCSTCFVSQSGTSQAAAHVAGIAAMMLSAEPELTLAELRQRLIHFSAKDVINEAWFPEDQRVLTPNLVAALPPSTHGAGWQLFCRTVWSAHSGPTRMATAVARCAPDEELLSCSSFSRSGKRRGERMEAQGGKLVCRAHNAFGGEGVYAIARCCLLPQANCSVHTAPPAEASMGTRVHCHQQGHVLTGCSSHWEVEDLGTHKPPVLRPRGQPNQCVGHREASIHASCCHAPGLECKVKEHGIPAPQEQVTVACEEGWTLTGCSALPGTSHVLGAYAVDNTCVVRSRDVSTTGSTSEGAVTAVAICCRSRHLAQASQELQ

Consider `CC(=O)N[C@H](C(=O)N[C@H](C(=O)N[C@@H](Cc1ccccc1)C(=O)N[C@H](C(=O)N[C@@H](CO)C(=O)N[C@@H](Cc1c[nH]c2ccccc12)C(=O)N[C@@]1(C)CCC/C=C\CCC[C@@](C)(C(=O)N[C@@H](Cc2c[nH]c3ccccc23)C(=O)N[C@H](C(N)=O)C(C)C)NC(=O)[C@H](CC(C)C)NC(=O)[C@H](Cc2ccc(O)cc2)NC(=O)[C@H](CCC(=O)O)NC1=O)[C@@H](C)O)C(C)C)[C@@H](C)O` (Ac-TVFTSW[S5]EYL[S5]WV-NH2; staple (Z) 7-11), for which the dissociation constant (Kd) (as a rule, the free concentration of one partner at which half of the binding sites on the other are occupied at equilibrium, for simple one-to-one binding) in series [1] amounted to 6500 nM. Besides, the figures for the Activity result (in the series with HepG2; in series [2]) were “Non-Toxic” and 42.7%, respectively.
Regarding `CC(=O)N[C@@H](Cc1cnc[nH]1)C(=O)N[C@H](C(=O)N[C@@H](Cc1ccccc1)C(=O)N[C@@H](CC(N)=O)C(=O)N[C@@H](CO)C(=O)N[C@@H](Cc1c[nH]c2ccccc12)C(=O)N[C@H]1CCCCNC(=O)C[C@@H](C(=O)N[C@@H](Cc2c[nH]c3ccccc23)C(=O)N[C@H](C(N)=O)C(C)C)NC(=O)[C@H](CC(C)C)NC(=O)[C@H](Cc2ccc(O)cc2)NC(=O)[C@H](CCC(=O)O)NC1=O)C(C)C` (Ac-HVFNSWKEYLDWV-NH2; lactam 7-11), the Kd in series [1] came out at 5300 nM. Besides, the Activity entry with HepG2 is recorded as “Non-Toxic”.
The corresponding values for `CC(=O)N[C@@H](Cc1cnc[nH]1)C(=O)N[C@H](C(=O)N[C@@H](Cc1ccccc1)C(=O)N[C@@H](CC(N)=O)C(=O)N[C@@H](CO)C(=O)N[C@@H](Cc1c[nH]c2ccccc12)C(=O)N[C@H]1CCCCNC(=O)C[C@@H](C(=O)N[C@@H](Cc2c[nH]c3ccccc23)C(=O)N[C@H](C(=O)NC(CCCCN)C(=O)NC(CCCCN)C(=O)NC(CCCCN)C(N)=O)C(C)C)NC(=O)[C@H](CC(C)C)NC(=O)[C@H](Cc2ccc(O)cc2)NC(=O)[C@H](CCC(=O)O)NC1=O)C(C)C` (stereo not given in full) (Ac-HVFNSWKEYLDWV[ξK][ξK][ξK]-NH2; lactam 7-11) are 757 nM and “Non-Toxic”.
The corresponding values for `CC(=O)N[C@@H](Cc1cnc[nH]1)C(=O)N[C@H](C(=O)N[C@@H](Cc1ccccc1)C(=O)N[C@@H](CC(N)=O)C(=O)N[C@@H](CO)C(=O)N[C@@H](Cc1c[nH]c2ccccc12)C(=O)N[C@H]1CCCCNC(=O)C[C@@H](C(=O)N[C@@H](Cc2c[nH]c3ccccc23)C(=O)N[C@H](C(=O)N[C@@H](CCCCN)C(=O)N[C@@H](CCCCN)C(=O)N[C@@H](CCCCN)C(=O)N[C@@H](CCCCN)C(=O)N[C@@H](CCCCN)C(=O)N[C@@H](CCCCN)C(N)=O)C(C)C)NC(=O)[C@H](CC(C)C)NC(=O)[C@H](Cc2ccc(O)cc2)NC(=O)[C@H](CCC(=O)O)NC1=O)C(C)C` (Ac-HVFNSWKEYLDWVKKKKKK-NH2; lactam 7-11) are 19 nM and “Non-Toxic”.
The corresponding values for `CC(=O)N[C@H](C(=O)N[C@H](C(=O)N[C@@H](Cc1ccccc1)C(=O)N[C@H](C(=O)N[C@@H](CO)C(=O)N[C@@H](Cc1c[nH]c2ccccc12)C(=O)N[C@H]1CCCCNC(=O)C[C@@H](C(=O)N[C@@H](Cc2c[nH]c3ccccc23)C(=O)N[C@H](C(=O)N[C@@H](CCCCN)C(=O)N[C@@H](CCCCN)C(=O)N[C@@H](CCCCN)C(=O)N[C@@H](CCCCN)C(=O)N[C@@H](CCCCN)C(=O)N[C@@H](CCCCN)C(N)=O)C(C)C)NC(=O)[C@H](CC(C)C)NC(=O)[C@H](Cc2ccc(O)cc2)NC(=O)[C@H](CCC(=O)O)NC1=O)[C@@H](C)O)C(C)C)[C@@H](C)O` (Ac-TVFTSWKEYLDWVKKKKKK-NH2; lactam 7-11) are 25 nM and “Non-Toxic”.
`CC(=O)N[C@@H](Cc1cnc[nH]1)C(=O)N[C@H](C(=O)N[C@@H](Cc1ccccc1)C(=O)N[C@@H](CC(N)=O)C(=O)N[C@@H](CO)C(=O)N[C@@H](Cc1c[nH]c2ccccc12)C(=O)N[C@@H](CCC(=O)O)C(=O)N[C@@H](CCC(=O)O)C(=O)N[C@@H](Cc1ccc(O)cc1)C(=O)N[C@@H](CC(C)C)C(=O)N[C@@H](CC(=O)O)C(=O)N[C@@H](Cc1c[nH]c2ccccc12)C(=O)N[C@H](C(=O)NC(CCCCN)C(=O)NC(CCCCN)C(=O)NC(CCCCN)C(N)=O)C(C)C)C(C)C` (stereo not given in full) (Ac-HVFNSWEEYLDWV[ξK][ξK][ξK]-NH2) gave a Kd in series [1] of 1100 nM. Further, the Activity entry with HepG2 is “Non-Toxic”.
The matching figures for `CC(=O)N[C@@H](Cc1cnc[nH]1)C(=O)N[C@H](C(=O)N[C@@H](Cc1ccccc1)C(=O)N[C@@H](CCCNC(=N)N)C(=O)N[C@@H](CO)C(=O)N[C@@H](Cc1c[nH]c2ccccc12)C(=O)N[C@@]1(C)CCC/C=C\CCC[C@@](C)(C(=O)N[C@@H](Cc2c[nH]c3ccccc23)C(=O)N[C@H](C(=O)N[C@@H](CCCCN)C(=O)N[C@@H](CCCCN)C(=O)N[C@@H](CCCCN)C(=O)N[C@@H](CCCCN)C(=O)N[C@@H](CCCCN)C(=O)N[C@@H](CCCCN)C(N)=O)C(C)C)NC(=O)[C@H](CC(C)C)NC(=O)[C@H](Cc2ccc(O)cc2)NC(=O)[C@H](CCC(=O)O)NC1=O)C(C)C` (Ac-HVFRSW[S5]EYL[S5]WVKKKKKK-NH2; staple (Z) 7-11): 7 nM and “Non-Toxic”.
For `CC(=O)N[C@H](C(=O)N[C@H](C(=O)N[C@@H](Cc1ccccc1)C(=O)N[C@H](C(=O)N[C@@H](CO)C(=O)N[C@@H](Cc1c[nH]c2ccccc12)C(=O)N[C@H]1CCCCNC(=O)C[C@@H](C(=O)N[C@@H](Cc2c[nH]c3ccccc23)C(=O)N[C@H](C(=O)N[C@@H](CCCCN)C(=O)N[C@@H](CCCCN)C(=O)N[C@@H](C)C(=O)N[C@@H](CCCCN)C(=O)N[C@@H](CCCCN)C(=O)N[C@H](CCCCN)C(N)=O)C(C)C)NC(=O)[C@H](CC(C)C)NC(=O)[C@H](Cc2ccc(O)cc2)NC(=O)[C@H](CCC(=O)O)NC1=O)[C@@H](C)O)C(C)C)[C@@H](C)O`, binding in series [1] was put at a Kd of 133 nM.
In series [1], `CC(=O)N[C@@H](Cc1cnc[nH]1)C(=O)N[C@H](C(=O)N[C@@H](Cc1ccccc1)C(=O)N[C@@H](CCCN)C(=O)N[C@@H](CO)C(=O)N[C@@H](Cc1c[nH]c2ccccc12)C(=O)N[C@@H](CCC(=O)O)C(=O)N[C@@H](CCC(=O)O)C(=O)N[C@@H](Cc1ccc(O)cc1)C(=O)N[C@@H](CC(C)C)C(=O)N[C@@H](CC(=O)O)C(=O)N[C@@H](Cc1c[nH]c2ccccc12)C(=O)N[C@H](C(N)=O)C(C)C)C(C)C` (Ac-HVF[Orn]SWEEYLDWV-NH2) registered a Kd of 1100 nM. In the series on HepG2, the Activity entry is on record as “Non-Toxic”.
The matching figures for Ac-TVFTSWAEYLDWV-NH2: 7000 nM and “Non-Toxic”.
For Ac-HVFNSWEEYLDWV-NH2, in series [1], the Kd stood at 3900 nM. Besides, the Activity entry with HepG2 was “Non-Toxic”; in series [2], 62.4%.
As for `CC(=O)N[C@H](C(=O)N[C@H](C(=O)N[C@@H](Cc1ccccc1)C(=O)N[C@H](C(=O)N[C@@H](CO)C(=O)N[C@@H](Cc1c[nH]c2ccccc12)C(=O)N[C@@H](CCC(=O)O)C(=O)N[C@@H](CCC(=O)O)C(=O)N[C@@H](Cc1ccc(O)cc1)C(=O)N[C@@H](CC(C)C)C(=O)NC(C)C(=O)N[C@@H](Cc1c[nH]c2ccccc12)C(=O)N[C@H](C(=O)N[C@@H](CCCCN)C(=O)N[C@@H](CCCCN)C(=O)N[C@@H](CCCCN)C(=O)N[C@@H](CCCCN)C(=O)N[C@@H](CCCCN)C(=O)N[C@@H](CCCCN)C(N)=O)C(C)C)[C@@H](C)O)C(C)C)[C@@H](C)O` (stereo not given in full) (Ac-TVFTSWEEYL[ξA]WVKKKKKK-NH2), in series [1], the affinity, expressed as Kd, was 72.5 nM.
For the compound Ac-TVFTSWEEALDWV-NH2, the Activity result in the series on HepG2 is reported as “Non-Toxic”.
Consider Ac-HVCNSWEEYLDWV-NH2, for which the result in series [1] was inactive. The Activity result with HepG2 is “Non-Toxic”.
For the compound Ac-TVFTSWEEYLAWV-NH2, the Kd in series [1] is 8600 nM.
As for Ac-TVATSWEEYLDWV-NH2, the outcome in series [1] was inactive.
Compound `CC(=O)N[C@H](C(=O)N[C@H](C(=O)N[C@@H](Cc1ccccc1)C(=O)N[C@H](C(=O)N[C@@H](CO)C(=O)N[C@@H](Cc1c[nH]c2ccccc12)C(=O)N[C@H]1CCCCNC(=O)C[C@@H](C(=O)N[C@@H](Cc2c[nH]c3ccccc23)C(=O)N[C@H](C(N)=O)C(C)C)NC(=O)[C@H](CC(C)C)NC(=O)[C@H](Cc2ccc(O)cc2)NC(=O)[C@H](CCC(=O)O)NC1=O)[C@@H](C)O)C(C)C)[C@@H](C)O` (Ac-TVFTSWKEYLDWV-NH2; lactam 7-11) came in with a Kd in series [1] of 3900 nM. Besides, the Activity result is “Non-Toxic” with HepG2 and 52% in series [2]. For the same compound, the EC50 (commonly the concentration giving half of the maximal effect) in series [3] (Homo sapiens, LAD2, 2 h) is greater than 5000 nM. The Emax in series [3] (time 2 hrs) came to 716.6 pg/mL.
In series [1], Ac-HVFRSWEEYLDWV-NH2 registered a Kd of 865 nM. Further, in the series on HepG2, the Activity result is listed as “Non-Toxic”.
The matching figures for `CC(=O)N[C@H](C(=O)N[C@H](C(=O)N[C@@H](Cc1ccccc1)C(=O)N[C@H](C(=O)N[C@@H](CO)C(=O)N[C@@H](Cc1c[nH]c2ccccc12)C(=O)N[C@H]1CCCCNC(=O)C[C@@H](C(=O)N[C@@H](Cc2c[nH]c3ccccc23)C(=O)N[C@H](C(=O)N[C@@H](CCCCN)C(=O)N[C@@H](CCCCN)C(=O)N[C@@H](CCCCN)C(N)=O)C(C)C)NC(=O)[C@H](CC(C)C)NC(=O)[C@H](Cc2ccc(O)cc2)NC(=O)[C@H](CCC(=O)O)NC1=O)[C@@H](C)O)C(C)C)[C@@H](C)O` (Ac-TVFTSWKEYLDWVKKK-NH2; lactam 7-11): 1000 nM and “Non-Toxic”.
The matching figures for Ac-HVFKSWEEYLDWV-NH2: 1200 nM and “Non-Toxic”.
